Experimental data reported in ChEMBL document CHEMBL1687758, “Azithromycin alters macrophage phenotype and pulmonary compartmentalization during lung infection with Pseudomonas” (2010).
Active and inactive are the calls of the source. The rule behind the calls is not given here.

What was measured:
Mus musculus [1] = assay: Immunomodulatory activity in Pseudomonas aeruginosa M57-15 infected C57BL/6 mouse lung assessed as CD11b+c- cell expression level in lung lavage fluid at 0.16 g/kg, po measured after 14 days by flow cytometry (reference value: 1.15 +/- 0.62 %); type: functional
Procedure, shortened: (§1)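 Oral gavage of 0.16 g/kg daily (2% methylcellulose vehicle) began 4 days before intratracheal bead infection (1 × 105 to 2 × 10^5 CFU). On days 3, 7 and 14, cells were taken from lavage (0.3 mM EDTA buffer) and from collagenase/DNase lung digest (1 h, 37°C). Cells were stained for CD11b, CD11c, Gr-1, CD4, CD80, MHC-II and MR, with more than 50,000 events acquired. Counts were gated percent × manual cell count.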

Mus musculus [2] = assay: Immunomodulatory activity in Pseudomonas aeruginosa M57-15 infected C57BL/6 mouse lung assessed as CD11b+c+ cell expression level in lung lavage fluid at 0.16 g/kg, po measured after 3 days by flow cytometry (reference value: 2.38 +/- 0.75 %); type: functional; procedure, shortened: as §1
Mus musculus [3] = assay: Immunomodulatory activity in Pseudomonas aeruginosa M57-15 infected C57BL/6 mouse lung assessed as CD11b+c+ cell expression level in lung lavage fluid at 0.16 g/kg, po measured after 7 days by flow cytometry (reference value: 1.51 +/- 1.53 %); type: functional; procedure, shortened: as §1
Mus musculus [4] = assay: Immunomodulatory activity in Pseudomonas aeruginosa M57-15 infected C57BL/6 mouse lung assessed as CD11b+c+ cell expression level in lung lavage fluid at 0.16 g/kg, po measured after 14 days by flow cytometry (reference value: 5.42 +/- 5.34 %); type: functional; procedure, shortened: as §1
Mus musculus [5] = assay: Immunomodulatory activity in Pseudomonas aeruginosa M57-15 infected C57BL/6 mouse lung assessed as CD11b-c+ cell expression level in lung lavage fluid at 0.16 g/kg, po measured after 3 days by flow cytometry (reference value: 47.01 +/- 33.74 %); type: functional; procedure, shortened: as §1
Mus musculus [6] = assay: Immunomodulatory activity in Pseudomonas aeruginosa M57-15 infected C57BL/6 mouse lung assessed as CD11b-c+ cell expression level in lung lavage fluid at 0.16 g/kg, po measured after 7 days by flow cytometry (reference value: 72.59 +/- 16.30 %); type: functional; procedure, shortened: as §1
Mus musculus [7] = assay: Immunomodulatory activity in Pseudomonas aeruginosa M57-15 infected C57BL/6 mouse lung assessed as CD11b-c+ cell expression level in lung lavage fluid at 0.16 g/kg, po measured after 14 days by flow cytometry (reference value: 72.38 +/- 13.69 %); type: functional; procedure, shortened: as §1
Mus musculus [8] = assay: Immunomodulatory activity in Pseudomonas aeruginosa M57-15 infected C57BL/6 mouse lung assessed as increase of mannose receptor expression in lung digest at 0.16 g/kg, po measured after 7 days by flow cytometry; type: functional, organism-based; procedure, shortened: as §1
Mus musculus [9] = assay: Immunomodulatory activity in Pseudomonas aeruginosa M57-15 infected C57BL/6 mouse lung assessed as up-regulation of CCR7 expression in CD11+ Gr1- cells in lung digest at 0.16 g/kg, po measured after 7 days by flow cytometry; type: functional, organism-based; procedure, shortened: as §1
Mus musculus [10] = assay: Immunomodulatory activity in Pseudomonas aeruginosa M57-15 infected C57BL/6 mouse lung assessed as up-regulation of MHC2 expression in CD11+ Gr1- cells in lung digest at 0.16 g/kg, po measured after 7 days by flow cytometry; type: functional, organism-based; procedure, shortened: as §1
Mus musculus [11] = assay: Immunomodulatory activity in Pseudomonas aeruginosa M57-15 infected C57BL/6 mouse lung assessed as increase of mannose receptor expression in CD11b+ Gr1+ cells in lung digest at 0.16 g/kg, po measured after 7 days by flow cytometry; type: functional, organism-based; procedure, shortened: as §1
Mus musculus [12] = assay: Immunomodulatory activity in Pseudomonas aeruginosa M57-15 infected C57BL/6 mouse lung assessed as increase of MHC2 expression in CD11b+ Gr1+ cells in alveolar space at 0.16 g/kg, po measured after 7 days by flow cytometry; type: functional, organism-based; procedure, shortened: as §1
Mus musculus [13] = assay: Immunomodulatory activity in Pseudomonas aeruginosa M57-15 infected C57BL/6 mouse lung assessed as increase of CD80 expression in CD11b+ Gr1+ cells in alveolar space at 0.16 g/kg, po measured after 7 days by flow cytometry; type: functional, organism-based; procedure, shortened: as §1
Mus musculus [14] = assay: Immunomodulatory activity in Pseudomonas aeruginosa M57-15 infected C57BL/6 mouse lung assessed as increase of mannose receptor expression in CD11b+ Gr1+ cells in alveolar space at 0.16 g/kg, po measured after 7 days by flow cytometry; type: functional, organism-based; procedure, shortened: as §1
Mus musculus [15] = assay: Immunomodulatory activity in Pseudomonas aeruginosa M57-15 infected C57BL/6 mouse lung assessed as decrease of IL-10 production in CD11b+ cells in lung digest at 0.16 g/kg, po measured after 7 days by flow cytometry; type: functional, organism-based
Procedure, shortened: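 Lung digest cells (2 × 106) were stimulated for 4 h with 50 ng/ml PMA and 500 ng/ml ionomycin plus 10 μg/ml brefeldin A. They were surface-stained for CD11b/CD11c, fixed in 4% formalin, permeabilized with 0.05% saponin, Fc-blocked, and stained for intracellular TNF-α and IL-10 for flow cytometry. Mice were dosed at 0.16 g/kg by daily oral gavage from 4 days before infection.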

Mus musculus [16] = assay: Immunomodulatory activity in Pseudomonas aeruginosa M57-15 infected C57BL/6 mouse lung assessed as decrease of TNFalpha production in CD11b+ cells in lung lavage fluid at 0.16 g/kg, po measured after 7 days by flow cytometry; type: functional, organism-based
Procedure, shortened: (§2)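 The first 1-ml lavage wash was frozen at −80°C. Samples diluted 5-fold were incubated 3 h at room temperature with capture beads for a cytometric bead array (IL-12p70, CCL2, TNF-α, IL-10, IFN-γ, IL-6) plus a PE-conjugated detection antibody. Fluorescence was read by flow cytometry against standard curves. Mice had daily oral 0.16 g/kg from 4 days before intratracheal infection.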

Mus musculus [17] = assay: Immunomodulatory activity in Pseudomonas aeruginosa M57-15 infected C57BL/6 mouse lung assessed as decrease of IL-6 production in CD11b+ cells in lung lavage fluid at 0.16 g/kg, po measured after 7 days by flow cytometry; type: functional, organism-based; procedure, shortened: as §2
Mus musculus [18] = assay: Immunomodulatory activity in Pseudomonas aeruginosa M57-15 infected C57BL/6 mouse lung assessed as decrease of CCL2 production in CD11b+ cells in lung lavage fluid at 0.16 g/kg, po measured after 7 days by flow cytometry; type: functional, organism-based; procedure, shortened: as §2
Mus musculus [19] = assay: Immunomodulatory activity in Pseudomonas aeruginosa M57-15 infected C57BL/6 mouse lung assessed as decrease of IL-10 production in CD11b+ cells in lung lavage fluid at 0.16 g/kg, po measured after 7 days by flow cytometry; type: functional, organism-based; procedure, shortened: as §2
Mus musculus [20] = assay: Immunomodulatory activity in Pseudomonas aeruginosa M57-15 infected C57BL/6 mouse lung assessed as decrease of IFN-gamma production in CD11b+ cells in lung lavage fluid at 0.16 g/kg, po measured after 7 days by flow cytometry; type: functional, organism-based; procedure, shortened: as §2
Mus musculus [21] = assay: Immunomodulatory activity in Pseudomonas aeruginosa M57-15 infected C57BL/6 mouse lung assessed as decrease of IL-12p70 production in CD11b+ cells in lung lavage fluid at 0.16 g/kg, po measured after 7 days by flow cytometry; type: functional, organism-based; procedure, shortened: as §2
Mus musculus [22] = assay: Immunomodulatory activity in Pseudomonas aeruginosa M57-15 infected C57BL/6 mouse lung assessed as increase of total cells in lung digest at 0.16 g/kg, po measured by flow cytometry
Mus musculus [23] = assay: Immunomodulatory activity in Pseudomonas aeruginosa M57-15 infected C57BL/6 mouse lung assessed as increase of arginase activity in lung digest at 0.16 g/kg, po measured after 7 days

## CC[C@H]1OC(=O)[C@H](C)[C@@H](O[C@H]2C[C@@](C)(OC)[C@@H](O)[C@H](C)O2)[C@H](C)[C@@H](O[C@@H]2O[C@H](C)C[C@H](N(C)C)[C@H]2O)[C@](C)(O)C[C@@H](C)CN(C)[C@H](C)[C@@H](O)[C@]1(C)O [AZITHROMYCIN]
Mus musculus [1]
  Activity: 2.24%
Mus musculus [2]
  Activity: 2.37%
Mus musculus [3]
  Activity: 21.67%
Mus musculus [4]
  Activity: 5.25%
Mus musculus [5]
  Activity: 34.84%
Mus musculus [6]
  Activity: 38.47%
Mus musculus [7]
  Activity: 46.16%
Mus musculus [8]
  Activity: Active
Mus musculus [9]
  Activity: Active
Mus musculus [10]
  Activity: Active
Mus musculus [11]
  Activity: Active
Mus musculus [12]
  Activity: Active
Mus musculus [13]
  Activity: Active
Mus musculus [14]
  Activity: Active
Mus musculus [15]
  Activity: inactive
Mus musculus [16]
  Activity: Active
Mus musculus [17]
  Activity: Active
Mus musculus [18]
  Activity: Active
Mus musculus [19]
  Activity: inactive
Mus musculus [20]
  Activity: inactive
Mus musculus [21]
  Activity: inactive
Mus musculus [22]
  Activity: Active
Mus musculus [23]
  Activity: Active
